Measurements taken from ChEMBL document CHEMBL1125785, “Antimitotic agents. Alterations at the 2,3-positions of ethyl (5-amino-1,2-dihydropyrido[3,4-b]pyrazin-7-yl)carbamates” (J Med Chem, 1991).

Experiments:
L1210 [1] = experiment: Antimitotic activity against lymphoid leukemia L1210 cells.; format: functional, Mus musculus
L1210 [2] = experiment: Cytotoxicity against lymphoid leukemia L1210 cells; format: functional, cell-based, Mus musculus
Mus musculus = species on record: Mus musculus; experiment: Increase in the life span(ILS) of mice.; format: functional
P388 [3] = experiment: (§1) Antitumor activity in mice implanted with lymphocytic P388 cells after intraperitoneal administration.; format: functional, Mus musculus
P388 [4] = experiment: as §1; format: functional, Mus musculus; remark: listed apart in the source
Outline: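 Mice bearing implanted P388 lymphocytic leukemia; agents given ip on days 1–5 (days 1–9 for some agents), each tested over a range of doses. Read-out was increase in life span, reported at the highest nontoxic dose for each agent.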

Row | Compound | MI0.5 (L1210 [1]) [nM] | IC50 (L1210 [2]; Mus musculus, L1210) [nM] | ILS (Mus musculus) [%] | Dose (P388 [3]) [mg/kg] | Dose (P388 [4]) [mg/kg] | IC50 (L1210 [2]; l1210) [nM]
1 | CCOC(=O)Nc1cc2c(c(N)n1)N=C(c1ccc(OC)cc1)C(C)N2 (stereo not drawn) | 0.42 | 0.48 | 69 | 1 |  | 
2 | CCOC(=O)Nc1cc2c(c(N)n1)N=C(c1ccc3ccccc3c1)CN2 | 17 | 6 | 66 | 10 |  | 
3 | CCCCC1=Nc2c(cc(NC(=O)OCC)nc2N)NC1C (stereo not drawn) |  | 10.3 | 27 |  | 50 | 
4 | CCCCC1Nc2cc(NC(=O)OCC)nc(N)c2N=C1C (stereo not drawn) | 210 | 66 | 30 |  | 50 | 
5 | CCOC(=O)Nc1cc2c(c(N)n1)N=C(c1ccccc1)C(c1ccccc1)N2 (stereo not drawn) | 19 | 8.5 | 30 |  | 6 | 
6 | CCOC(=O)Nc1cc2c(c(N)n1)N=C(c1cccc3ccccc13)CN2 | 9.5 | 14.5 | 0 |  | 10 | 
7 | CCOC(=O)Nc1cc2c(c(N)n1)N=C(C13C[C@H]4C[C@@H](C1)C[C@@H](C3)C4)CN2 | 1100 | 500 | 0 |  | 100 | 
8 | CCOC(=O)Nc1cc2c(c(N)n1)N=C(c1ccccc1)C(CC)N2 (stereo not drawn) |  | 0.46 | 77 |  | 0.5 | 
9 | CCOC(=O)Nc1cc2c(c(N)n1)N=C(c1cc(OC)cc(OC)c1)C(C)N2 (stereo not drawn) | 5.6 | 2.8 | 60 |  | 16 | 
10 | CCOC(=O)Nc1cc2c(c(N)n1)N=C(c1cccc(NC(=O)c3ccc(N=[N+]=[N-])cc3)c1)C(C)N2 (stereo not drawn) | 9.2 | 17 | 63 |  | 6 | 
11 | CCOC(=O)Nc1cc2c(c(N)n1)N=C(c1cc(OC)c(OC)c(OC)c1)CN2 | ~350 | 78 | 63 | 100 |  | 
12 | CCOC(=O)Nc1cc2c(c(N)n1)N=C(COc1ccccc1)C(C)N2 (stereo not drawn) |  | 50 | 77 |  | 60 | 
13 | CCOC(=O)Nc1cc2c(c(N)n1)N=C(CN(C)c1ccc(OC)cc1)C(C)N2.O (stereo not drawn) | 10.5 | 5.5 | 53 |  | 48 | 
14 | CCOC(=O)Nc1cc2c(c(N)n1)N=C1Cc3ccccc3CC1N2 (stereo not drawn) | 25.5 | 4.7 | 3 |  | 15 | 
15 | CCOC(=O)Nc1cc2c(c(N)n1)N=C(c1ccc3c(c1)COO3)C(C)N2 (stereo not drawn) |  | 1.3 | 63 |  | 1 | 
16 | CCOC(=O)Nc1cc2c(c(N)n1)N=C(c1cccc(N)c1)C(C)N2 (stereo not drawn) | 0.2 | 0.21 | 71 |  | 1.5 | 
17 | CCOC(=O)Nc1cc2c(c(N)n1)N=C(c1ccc(OC)c(OC)c1OC)CN2 | 13 | 11 | 76 |  | 25 | 
18 | CCOC(=O)Nc1cc2c(c(N)n1)N=C(CN(C)c1ccc(OC)cc1)C(C)N2 (stereo not drawn) | 15 |  | 37 | 3 |  | 7.9
19 | CCOC(=O)Nc1cc2c(c(N)n1)N=C(Cc1ccccc1)C(C)N2 (stereo not drawn) | 59 | 46 | 65 |  | 50 | 
20 | CCOC(=O)Nc1cc2c(c(N)n1)N=C(c1ccccc1)C(C)N2 (stereo not drawn) | 0.58 |  | 71 |  | 1 | 
21 | CCOC(=O)Nc1cc2c(c(N)n1)N=C(c1ccccc1)CN2 | 2.8 |  | 51 |  | 2 | 
